Laboratory results from ChEMBL document CHEMBL2321824, “5-((1-Aroyl-1H-indol-3-yl)methylene)-2-thioxodihydropyrimidine-4,6(1H,5H)-diones as potential anticancer agents with anti-inflammatory properties” (2013).

Legend:
Assay type in all cases: functional
[1] = test system: NCI/ADR-RES; assay: Cytotoxicity against human NCI/ADR-RES cells; conditions: for CC50: read-out: LC50 (the source's name)
In short: (§1)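 Tested in the NCI 60 human tumor cell line panel (leukemia, NSCLC, colon, CNS, melanoma, ovarian, renal, prostate and breast lines) at five doses. A single-dose pre-screen at 10 μM selected which compounds went on. Effect was plotted against log10 drug concentration for each line. GI50 is the molar concentration giving 50% growth inhibition; LC50 is the concentration killing 50% of cells.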

[2] = test system: DU-145; assay: Cytotoxicity against human DU145 cells; conditions: for CC50: read-out: LC50 (the source's name); in short: as §1
[3] = test system: OVCAR-3; assay: Cytotoxicity against human OVCAR3 cells; conditions: for CC50: read-out: LC50 (the source's name); in short: as §1
[4] = test system: SK-MEL-5; assay: Cytotoxicity against human SK-MEL-5 cells; in short: as §1
[5] = test system: UACC-62; assay: Cytotoxicity against human UACC62 cells; conditions: for CC50: read-out: LC50 (the source's name); in short: as §1
[6] = test system: M14; assay: Cytotoxicity against human M14 cells; in short: as §1
[7] = test system: MDA-MB-435; assay: Cytotoxicity against human MDA-MB-435 cells; conditions: for CC50: read-out: LC50 (the source's name)
In short: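 Tested in the NCI 60 human tumor cell line panel (leukemia, NSCLC, colon, CNS, melanoma, ovarian, renal, prostate and breast lines) at five doses. A single-dose pre-screen at 10 μM selected which compounds went on. Effect was plotted against log10 drug concentration for each line.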

[8] = test system: LOX IMVI; assay: Cytotoxicity against human LOXIMVI cells; conditions: for CC50: read-out: LC50 (the source's name); in short: as §1
[9] = test system: SF-539; assay: Cytotoxicity against human SF539 cells; conditions: for CC50: read-out: LC50 (the source's name); in short: as §1
[10] = test system: U-251; assay: Cytotoxicity against human U251 cells; conditions: for CC50: read-out: LC50 (the source's name); in short: as §1
[11] = test system: SF-268; assay: Cytotoxicity against human SF268 cells; in short: as §1
[12] = test system: HCT-15; assay: Cytotoxicity against human HCT15 cells; conditions: for CC50: read-out: LC50 (the source's name); in short: as §1
[13] = test system: KM12; assay: Cytotoxicity against human KM12 cells; conditions: for CC50: read-out: LC50 (the source's name); in short: as §1
[14] = test system: HCT-116; assay: Cytotoxicity against human HCT116 cells; conditions: for CC50: read-out: LC50 (the source's name); in short: as §1
[15] = test system: SR; assay: Cytotoxicity against human SR cells; in short: as §1
[16] = test system: HOP-62; assay: Cytotoxicity against human HOP62 cells; conditions: for CC50: read-out: LC50 (the source's name); in short: as §1
[17] = test system: K562; assay: Cytotoxicity against human K562 cells; in short: as §1
[18] = test system: CCRF-CEM; assay: Cytotoxicity against human CCRF-CEM cells; conditions: for CC50: read-out: LC50 (the source's name); in short: as §1
[19] = test system: HL-60(TB); assay: Cytotoxicity against human HL-60(TB) cells; in short: as §1
[20] = test system: UO-31; assay: Cytotoxicity against human UO31 cells; conditions: for CC50: read-out: LC50 (the source's name); in short: as §1
[21] = test system: HOP-92; assay: Cytotoxicity against human HOP92 cells; conditions: for CC50: read-out: LC50 (the source's name); in short: as §1
[22] = test system: MOLT-4; assay: Cytotoxicity against human MOLT4 cells; conditions: for CC50: read-out: LC50 (the source's name); in short: as §1

| SMILES | GI50 [1] [µM] | GI50 [3] [µM] | CC50 [3] [µM] | GI50 [6] [µM] | CC50 [7] [µM] | GI50 [8] [µM] | CC50 [8] [µM] | GI50 [9] [µM] | CC50 [9] [µM] | GI50 [11] [µM] | GI50 [12] [µM] | CC50 [12] [µM] | GI50 [14] [µM] | GI50 [15] [µM] | GI50 [17] [µM] | GI50 [18] [µM] | CC50 [18] [µM] | GI50 [19] [µM] | CC50 [1] [µM] | LC50 [6] [µM] | further results |
| --- | --- | --- | --- | --- | --- | --- | --- | --- | --- | --- | --- | --- | --- | --- | --- | --- | --- | --- | --- | --- | --- |
| COc1ccc(C(=O)n2cc(C=C3C(=O)NC(=S)NC3=O)c3cc(OC)ccc32)cc1 | 2.91 | 1.26 | > 50 | 2.03 | 3.86 | 1.86 | > 50 | 2.56 | > 50 | 2.65 | 1.8 | > 50 | 1.95 | 1.45 | 2.55 | 2.23 | > 50 | 3.91 | – | – | GI50 [2]: 2.41 µM; CC50 [2]: > 50 µM; GI50 [4]: 2.31 µM; GI50 [5]: 2.33 µM; CC50 [5]: > 50 µM; GI50 [10]: 1.93 µM; CC50 [10]: > 50 µM; GI50 [13]: 1.99 µM; CC50 [13]: > 50 µM; GI50 [16]: 3.12 µM; CC50 [16]: > 50 µM |
| COc1ccc2c(c1)c(C=C1C(=O)NC(=S)NC1=O)cn2C(=O)c1ccccc1Br | 3.23 | 2.77 | 33.1 | 3.52 | 8.43 | 2.92 | 47.9 | 3 | 57.8 | 3.86 | 3.83 | 89.9 | 3.76 | 2.55 | 3.8 | 4 | > 100 | 3.24 | > 100 | > 100 | GI50 [2]: 3.01 µM; CC50 [2]: 53.6 µM; GI50 [4]: 3.47 µM; LC50 [4]: > 50 µM; GI50 [5]: 3.38 µM; CC50 [5]: 39.6 µM; GI50 [7]: 1.77 µM; GI50 [10]: 3.09 µM; CC50 [10]: 42.1 µM; LC50 [11]: 52.2 µM; GI50 [13]: 3.87 µM; CC50 [13]: 51.9 µM; CC50 [14]: > 100 µM; LC50 [15]: > 100 µM; GI50 [16]: 3.59 µM; CC50 [16]: 64.3 µM; LC50 [17]: > 100 µM; LC50 [19]: > 100 µM |
| O=C1NC(=S)NC(=O)C1=Cc1cn(C(=O)c2cccc3ccccc23)c2ccccc12 | 2.59 | 2.46 | > 100 | 3.22 | 46.2 | 3.59 | > 100 | 3.58 | 55.6 | 3.68 | 3.6 | 58.6 | 2.9 | 2.74 | 3.71 | 3.35 | > 100 | 3.36 | > 100 | 9.23 | GI50 [20]: 3.93 µM; CC50 [20]: > 100 µM; GI50 [21]: 1.3 µM; CC50 [21]: 44.8 µM; GI50 [22]: 3.49 µM; CC50 [22]: 79 µM; GI50 [7]: 1.91 µM; LC50 [11]: 50.7 µM; CC50 [14]: > 100 µM; LC50 [15]: 44.8 µM; LC50 [17]: > 100 µM; LC50 [19]: > 100 µM |
| COc1ccc2c(c1)c(C=C1C(=O)NC(=S)NC1=O)cn2C(=O)c1cccc2ccccc12 | 3.14 | 2.38 | 20.9 | 1.91 | 12 | 3.8 | > 100 | 3.23 | > 100 | 2.3 | 3.1 | > 100 | 3.35 | 3.32 | 3.52 | 3.31 | > 100 | 3.47 | > 100 | > 100 | GI50 [20]: 3.72 µM; CC50 [20]: > 100 µM; GI50 [21]: 1.09 µM; CC50 [21]: > 100 µM; GI50 [22]: 3.95 µM; CC50 [22]: > 100 µM; GI50 [7]: 2.01 µM; LC50 [11]: > 100 µM; CC50 [14]: > 100 µM; LC50 [15]: > 100 µM; LC50 [17]: > 100 µM; LC50 [19]: > 100 µM |
